{"data": "Experimental data collected from several papers", "target": "Tyrosine-protein kinase Lyn (LYN, Homo sapiens, UniProt P07948)", "note": "Compare with care: the assays were run in different laboratories."}
{"Compound": "CS(=O)(=O)CCNCc1ccc(-c2ccc3ncnc(Nc4ccc(OCc5cccc(F)c5)c(Cl)c4)c3c2)o1", "effect on": "cell-free assay", "concentration": "0.5 µM", "quantity": "remaining signal", "result": "104%"}
{"Compound": "Cn1c2c(c3ccc(Cl)c(Cl)c31)C(C#N)C1(CCOCC1)NC2=O (centres unmarked)", "effect on": "thermal stability", "technique": "DSF", "concentration": "10 µM", "quantity": "ΔTm", "result": "-0.2 °C"}
{"Compound": "CNCc1ccc(-c2cc(-c3nc(-c4ccc(S(=O)(=O)C(C)C)cc4)cnc3N)on2)cc1", "effect on": "enzyme activity", "mode": "inhibitor", "concentration": "2 µM", "quantity": "inhibition", "result": "53%"}
{"Compound": "O=c1c2ccccc2[nH]c(=S)n1CCN1CCC(=C(c2ccc(F)cc2)c2ccc(F)cc2)CC1", "effect on": "enzyme activity", "mode": "inhibitor", "concentration": "0.5 µM", "quantity": "remaining activity", "result": "108%"}
{"Compound": "CCN(CC)c1ccc(C2=NNC(=O)CC2C)cc1[N+](=O)[O-] (centres unmarked)", "effect on": "enzyme activity", "mode": "inhibitor", "concentration": "10 µM", "quantity": "remaining activity", "result": "114%"}
{"Compound": "C[C@H](NC(=O)c1cnc2n1[C@](C)(Cc1ccc(C#N)cc1)C(=O)N2c1cc(Cl)c(F)c(Cl)c1)C(=O)NC1(c2ccccn2)CC1", "effect on": "cell-free assay", "technique": "competition with immobilised ligand", "concentration": "1 µM", "quantity": "remaining binding", "result": "100%"}
{"Compound": "Cn1c2c(Cl)c(Cl)ccc2c2cc(N)[nH]c(=O)c21", "effect on": "thermal stability", "technique": "DSF", "concentration": "10 µM", "quantity": "ΔTm", "result": "0.3 °C"}
{"Compound": "COc1cc2c(N3CCN(C(=O)Nc4ccc(OC(C)C)cc4)CC3)ncnc2cc1OCCCN1CCCCC1", "effect on": "cell-free assay", "concentration": "0.5 µM", "quantity": "remaining signal", "result": "95.6%"}
{"Compound": "CC(C)(O)c1cncc(-c2nc3ccc(F)cc3n2C2CC2)c1", "effect on": "cell-free assay", "technique": "competition with immobilised ligand", "concentration": "1 µM", "quantity": "remaining binding", "result": "100%"}
{"Compound": "CC(C)(O)[C@H]1CC[C@H](Nc2ccc3ncc(-c4cccc(C(F)(F)F)c4)n3n2)CC1", "effect on": "enzyme activity", "mode": "inhibitor", "concentration": "1 µM", "quantity": "remaining activity", "result": "41.9%"}
{"Compound": "CS(=O)(=O)c1cc(C2(NC(=O)c3cncc4c3cnn4-c3ccc(F)cc3)CC2)ccn1", "effect on": "cell-free assay", "technique": "competition with immobilised ligand", "concentration": "1 µM", "quantity": "remaining binding", "result": "100%"}
{"Compound": "C=CC(=O)Nc1cc(Nc2nccc(Nc3cc(Cl)c(F)cc3C(C)(C)O)n2)c(OC)cc1N1CC[C@@H](N(C)C)C1", "effect on": "enzyme activity", "mode": "inhibitor", "concentration": "1 µM", "quantity": "inhibition", "result": "44%"}
{"Compound": "CC1=C(C#N)[C@@H](c2ccc3[nH]nc(C)c3c2)C(C#N)=C(c2ccc(Cl)cc2)N1", "effect on": "cell-free assay", "technique": "competition with immobilised ligand", "concentration": "1 µM", "quantity": "remaining binding", "result": "96.8%"}
{"Compound": "COc1ccc(COc2ccc(Cc3cnc(N)nc3N)cc2OC)cc1", "effect on": "cell-free assay", "concentration": "0.5 µM", "quantity": "remaining signal", "result": "99.9%"}
{"Compound": "N#CC1(c2ccccn2)CCN(Cc2cc(C(=O)N3CCCC3)c(=O)n3ccccc23)CC1", "effect on": "cell-free assay", "technique": "competition with immobilised ligand", "concentration": "1 µM", "quantity": "remaining binding", "result": "99%"}
{"Compound": "Cc1ccc(C(=O)NCc2ccsc2)cc1C#Cc1cn(C(C)C)c2ncnc(N)c12", "effect on": "enzyme activity", "mode": "inhibitor", "concentration": "1 µM", "quantity": "activity vs control", "result": "0%"}
{"Compound": "CN(C)C(=O)Cn1cc(-c2nc(C3(c4ccc(-c5cnc(N)nc5)cc4)CC3)no2)cn1", "effect on": "cell-free assay", "technique": "competition with immobilised ligand", "concentration": "1 µM", "quantity": "remaining binding", "result": "79%"}
{"Compound": "O=C1NC(=O)c2cc(Nc3ccc(F)cc3)c(Nc3ccc(F)cc3)cc21", "effect on": "cell-free assay", "mode": "inhibitor", "concentration": "0.5 µM", "quantity": "remaining signal", "result": "98.7%"}
{"Compound": "CNC(=O)c1cc2c(Oc3ccc(NC(=O)C4(C(=O)Nc5ccc(F)cc5)CC4)cc3)ccnc2cc1OC", "effect on": "enzyme activity", "mode": "inhibitor", "technique": "radiometric", "concentration": "1 µM", "quantity": "inhibition", "result": "99%"}
{"Compound": "CCN1CCC2(CC1)NC(=O)c1c(c3ccc(Cl)c(Cl)c3n1C)C2C#N (racemic)", "effect on": "thermal stability", "technique": "DSF", "concentration": "10 µM", "quantity": "ΔTm", "result": "0 °C"}
{"Compound": "CNC(=O)c1cc(Oc2ccc(NC(=O)Nc3ccc(Cl)c(C(F)(F)F)c3)cc2)ccn1", "effect on": "enzyme activity", "mode": "inhibitor", "concentration": "10 µM", "quantity": "inhibition", "result": "96%"}
{"Compound": "CCC1(CC)NC(=O)c2c(c3ccc(Cl)c(Cl)c3n2C)C1C#N (centres unmarked)", "effect on": "thermal stability", "technique": "DSF", "concentration": "10 µM", "quantity": "ΔTm", "result": "-0.3 °C"}
{"Compound": "CCOC(=O)c1cc2cc(-c3cc(C(=O)NCc4ccc(C(=O)O)cc4)nn3C)ccc2[nH]1", "effect on": "cell-free assay", "technique": "competition with immobilised ligand", "concentration": "0.1 µM", "quantity": "remaining binding", "result": "100%"}
{"Compound": "CC(C)(C)c1nc2c(s1)c1nc(N)ncc1c1ccc(NS(=O)(=O)c3c(F)cccc3F)c(F)c12", "effect on": "enzyme activity", "mode": "inhibitor", "technique": "radiometric", "concentration": "1 µM", "quantity": "remaining activity", "result": "87%"}
{"Compound": "CCN(CC)CCNC(=O)c1c(C)[nH]c(/C=C2\\C(=O)Nc3ccc(Cl)cc32)c1C", "effect on": "enzyme activity", "mode": "inhibitor", "concentration": "0.5 µM", "quantity": "remaining activity", "result": "6.34%"}
{"Compound": "Cn1c2c(c3ccccc31)C(C#N)C(C)(C)NC2=O (centres unmarked)", "effect on": "thermal stability", "technique": "DSF", "concentration": "10 µM", "quantity": "ΔTm", "result": "0 °C"}
{"Compound": "Cc1sc(C(=O)NC2COC2)cc1-n1cc(NC(=O)Nc2c(F)cccc2Cl)cn1", "effect on": "enzyme activity", "mode": "inhibitor", "concentration": "10 µM", "quantity": "remaining activity", "result": "106%"}
{"Compound": "CCCOc1ccc(OC)c(F)c1C(=O)c1ccc(C(=O)N[C@@H]2CNC[C@H]2NC(=O)c2ccc3[nH]ncc3c2)cc1", "effect on": "enzyme activity", "mode": "inhibitor", "concentration": "10 µM", "quantity": "remaining activity", "result": "39%"}
{"Compound": "N#CC1c2c([nH]c3c(Cl)c(Cl)ccc23)C(=O)NC12CCCCC2 (racemic)", "effect on": "thermal stability", "technique": "DSF", "concentration": "10 µM", "quantity": "ΔTm", "result": "0.2 °C"}
{"Compound": "CCN(CC)CCNC(=O)c1c(C)[nH]c(/C=C2\\C(=O)Nc3ccc(F)cc32)c1C", "effect on": "enzyme activity", "mode": "inhibitor", "concentration": "10 µM", "quantity": "inhibition", "result": "98%"}
{"Compound": "CN(C(=O)c1ccccc1)c1cc(N(C)c2ccc3c(c2)CCc2ccc(C(=O)NCCN4CCOCC4)cc2C3=O)ccc1F", "effect on": "cell-free assay", "technique": "competition with immobilised ligand", "concentration": "1 µM", "quantity": "remaining binding", "result": "86%"}
{"Compound": "Cc1cnc(NC2CCOCC2)nc1-n1cnc(C(=O)NC(CN)c2cc(F)cc(Cl)c2)c1 (centres unmarked)", "effect on": "enzyme activity", "mode": "inhibitor", "technique": "radiometric", "concentration": "1 µM", "quantity": "remaining activity", "result": "84%"}
{"Compound": "N#CCCc1ccc2c(c1)-c1[nH]c3ccc([N+](=O)[O-])cc3c1CC(=O)N2", "effect on": "cell-free assay", "concentration": "0.5 µM", "quantity": "remaining signal", "result": "23%"}
{"Compound": "Cc1ccc(NC(=O)c2ccc(C)c(C(F)(F)F)c2)cc1C#Cc1nn(C2CCC(O)CC2)c2ncnc(N)c12 (centres unmarked)", "effect on": "cell-free assay", "mode": "inhibitor", "concentration": "10 µM", "quantity": "remaining signal", "result": "0%"}
{"Compound": "Cn1c2c(c3ccc(Cl)c(Cl)c31)C(C#N)C1(CCN(C(=O)OC(C)(C)C)CC1)NC2=O (racemic)", "effect on": "thermal stability", "technique": "DSF", "concentration": "10 µM", "quantity": "ΔTm", "result": "0 °C"}
